Experimental data: ChEMBL document CHEMBL5029176, “Targeting Oncogenic Src Homology 2 Domain-Containing Phosphatase 2 (SHP2) by Inhibiting Its Protein-Protein Interactions” (J Med Chem, 2021)
Activity calls are given as the source filed them. The rule behind the calls is not given here. Where a SMILES comes first, the peptide text is derived from it.

Key:
Danio rerio [1] = species: Danio rerio; assay: Improvement in survival of Shp2a-D61G-injected Zebrafish embryos at 0.3 to 5 uM after 11 hrs post fertilization by stereomicroscopic analysis; format: functional, organism-based; settings: Embryo, dose 0.3-5 µM
Summary of the method: (§1)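 One-cell zebrafish embryos microinjected (~1 nL) with 120 ng/μL mRNA for GFP-2A-Shp2-D61G or wild-type Shp2, with or without peptide at final 0.3, 3 or 5 μM (assuming ~500 nL embryo volume); GFP-expressing embryos selected, imaged laterally at 11 hpf by stereomicroscope; ovality as long/short axis ratio; survival followed through development; non-injected embryos as control.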

Homo sapiens [2] = species: Homo sapiens; assay: Activation of human His-tagged SHP2 F71I mutant expressed in Escherichia coli (DE3) Rosetta2 competent cells using p-nitrophenyl phosphate as substrate at 10 uM measured after 30 mins
Summary of the method: (§2)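 Recombinant full-length SHP2 (wild type or mutant), His-tagged, Ni-NTA then anion-exchange and gel-filtration purified; 20 pmol in 200 μL buffer with 20 mM p-nitrophenyl phosphate, basal or stimulated with bisphosphorylated BTAM peptide; 30 min at 30 °C; phosphate release read at 405 nm; three replicates.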

Homo sapiens [3] = species: Homo sapiens; assay: Activation of human His-tagged SHP2 D61H mutant expressed in Escherichia coli (DE3) Rosetta2 competent cells using p-nitrophenyl phosphate as substrate at 10 uM measured after 30 mins; summary of the method: as §2
Homo sapiens [4] = species: Homo sapiens; assay: Activation of human His-tagged SHP2 A27S mutant expressed in Escherichia coli (DE3) Rosetta2 competent cells using p-nitrophenyl phosphate as substrate at 10 uM measured after 30 mins; summary of the method: as §2
[5] = Stability in human serum assessed as degradation after 24 hrs by HPLC analysis; format: ADME, cell-free; settings: read-out: Drug degradation
Summary of the method: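 Peptide stock in DMSO (5 mg/mL), 20 μL added to 1 mL 25 mM HEPES pH 7.6 plus 250 μL human serum at 37 °C; aliquots taken over 24 h, quenched in ethanol on ice, centrifuged, supernatant analysed by HPLC and HPLC-MS; peptide-buffer-ethanol controls run in parallel.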

[6] = Stability in DMEM buffer after 3 days by HPLC analysis; format: physicochemical; settings: 72 h, time 3 day
Summary of the method: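 Same set-up as serum test but in DMEM, followed 72 h at 37 °C; monitored by HPLC with 5–50% B over 20 min.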

Danio rerio [7] = species: Danio rerio; assay: Reversal of Shp2a-D61G-induced phenotypic defect in Zebrafish at 5 uM by stereomicroscopic analysis; format: functional, organism-based; summary of the method: as §1
Danio rerio [8] = species: Danio rerio; assay: Induction of phenotypic defect in Zebrafish injected with wild type Shp2a at 3 uM measured after 11 hrs post fertilization by stereomicroscopic analysis; format: organism-based; settings: in vivo
Summary of the method: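 Wild-type Shp2 mRNA (120 ng/μL) co-injected with peptide at final 3 μM into one-cell zebrafish embryos; GFP-positive embryos imaged laterally at 11 hpf by stereomicroscope; shape scored as long/short axis ratio.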

Homo sapiens [9] = species: Homo sapiens; assay: Activation of human His-tagged SHP2 E76V mutant expressed in Escherichia coli (DE3) Rosetta2 competent cells using p-nitrophenyl phosphate as substrate at 10 uM measured after 30 mins; summary of the method: as §2
Danio rerio [10] = species: Danio rerio; assay: Reversal of Shp2a-D61G-induced gastrulation defect in Zebrafish assessed as reduction in major/minor axis ratios by stereomicroscopic analysis; format: functional, organism-based; settings: dose 0.3-5 µM; summary of the method: as §1
[11] = tested on: T1, Tyrosine-protein phosphatase non-receptor type 11 (Homo sapiens), Q06124 [E76K]; assay: Activation of human His-tagged SHP2 E76K mutant expressed in Escherichia coli (DE3) Rosetta2 competent cells using p-nitrophenyl phosphate as substrate at 10 uM measured after 30 mins; summary of the method: as §2
T1 sequence (whole entry): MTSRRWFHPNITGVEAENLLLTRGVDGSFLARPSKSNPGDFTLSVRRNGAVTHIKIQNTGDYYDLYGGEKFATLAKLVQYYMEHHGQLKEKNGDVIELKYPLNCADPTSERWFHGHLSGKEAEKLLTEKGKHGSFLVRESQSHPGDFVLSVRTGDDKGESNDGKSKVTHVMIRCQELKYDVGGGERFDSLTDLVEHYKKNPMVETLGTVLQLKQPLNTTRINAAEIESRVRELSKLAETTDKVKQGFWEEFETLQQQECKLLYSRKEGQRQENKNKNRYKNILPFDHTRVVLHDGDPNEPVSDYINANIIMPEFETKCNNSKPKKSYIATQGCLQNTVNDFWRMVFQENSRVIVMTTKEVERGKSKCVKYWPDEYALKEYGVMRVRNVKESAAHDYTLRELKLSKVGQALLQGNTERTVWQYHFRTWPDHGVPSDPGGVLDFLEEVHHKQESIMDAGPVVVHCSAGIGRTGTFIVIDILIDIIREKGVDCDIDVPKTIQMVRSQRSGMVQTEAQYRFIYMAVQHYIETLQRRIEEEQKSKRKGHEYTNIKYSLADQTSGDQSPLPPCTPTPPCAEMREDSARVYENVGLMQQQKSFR

Danio rerio [12] = species: Danio rerio; assay: Improvement in survival of wild type Shp2a-injected Zebrafish embryos at 3 uM after 11 hrs post fertilization by stereomicroscopic analysis; format: functional, organism-based; settings: Embryo; summary of the method: as §1
[13] = Stability in human serum assessed as degradation after 3 hrs by HPLC analysis; format: ADME, cell-free; settings: read-out: Drug degradation
Summary of the method: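 Peptide DMSO stock (5 mg/mL) added to 25 mM HEPES pH 7.6 with human serum (1 mL buffer + 250 μL serum) at 37 °C; followed 24 h. Aliquots withdrawn at fixed intervals, quenched in absolute ethanol, 15 min on ice, centrifuged; supernatant analysed by HPLC and HPLC-MS. Peptide/buffer/ethanol samples run in parallel.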

| metabolised at 3 h [13] [%] | Compound | Activity (Danio rerio [1]) | Activity (Homo sapiens [2]) | Activity (Homo sapiens [3]) | Activity (Homo sapiens [4]) | metabolised at 24 h [5] [%] | Stability [6] | Activity (Danio rerio [7]) | Activity (Danio rerio [8]) | Activity (Homo sapiens [9]) | Activity (Danio rerio [10]) | Activity [11] | Activity (Danio rerio [12]) |
| --- | --- | --- | --- | --- | --- | --- | --- | --- | --- | --- | --- | --- | --- |
|  | CC[C@H](C)[C@H](NC(=O)[C@H](Cc1ccc(C(F)(F)P(=O)(O)O)cc1)NC(=O)[C@H](CC(N)=O)NC(=O)[C@H](CC(C)C)NC(=O)CNC(C)=O)C(=O)N[C@@H](CC(=O)O)C(=O)N[C@@H](CC(C)C)C(=O)N[C@@H](CC(=O)O)C(=O)N[C@@H](Cc1c[nH]c2ccccc12)C(N)=O | Dose-Dependent Effect | inactive | inactive | inactive | < 50 | Stable | Active | Non-Toxic | inactive | Dose-Dependent Effect | inactive | inactive |
| 100 | CC[C@H](C)[C@H](NC(=O)[C@H](C)NC(=O)[C@H](CCCCN)NC(=O)CNC(=O)[C@H](Cc1ccc(O)cc1)NC(=O)[C@H](Cc1ccc(O)cc1)NC(=O)[C@H](CCCCN)NC(=O)[C@H](Cc1ccccc1)NC(=O)[C@@H](N)Cc1c[nH]c2ccccc12)C(=O)N[C@@H](Cc1ccc(O)cc1)C(=O)O (H-WFKYYGKAIY-OH) |  |  |  |  |  |  |  |  |  |  |  |  |
|  | CC[C@H](C)[C@H](NC(=O)[C@H](Cc1ccc(OP(=O)(O)O)cc1)NC(=O)[C@H](CC(N)=O)NC(=O)[C@H](CC(C)C)NC(C)=O)C(=O)N[C@@H](CC(=O)O)C(=O)N[C@@H](CC(C)C)C(=O)N[C@@H](CC(=O)O)C(=O)N[C@@H](Cc1c[nH]c2ccccc12)C(N)=O |  |  |  |  | < 50 |  |  |  |  |  |  |  |
